Source: ChEMBL document CHEMBL1125290, “Bis basic substituted diaminobenzobisthiazoles as potential antiarthritic agents” (1992)

How the values were obtained:
Format in all cases: functional
[1] = test system: Rattus norvegicus; assay: Antiinflammatory activity against D-adjuvant arthritis in injected rat paw at the dose of 50 mg/kg by oral administration
[2] = test system: Rattus norvegicus; assay: Antiinflammatory activity against D-adjuvant arthritis in uninjected rat paw at the dose of 50 mg/kg by oral administration
Summary of the method: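 Rat developing adjuvant arthritis screen with oral dosing on a prophylactic protocol. Percent change in body weight versus untreated animals was recorded as a preliminary toxicity sign. Significance was assessed against controls by two-tailed Student's t test, p < 0.05.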

[3] = organism: Rattus norvegicus; assay: Antiinflammatory activity in D-adjuvant induced arthritis in rat measured by the change in body weight; design: concentration or dose not given beside the values
[4] = test system: Rattus norvegicus; assay: Antiinflammatory activity against carrageenan induced rat paw edema (CPE), dosed orally
Summary of the method: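 Male Sprague–Dawley rats (150 ± 10 g), five per group. Compound or vehicle given orally in 0.5% methylcellulose 1 h before subplantar injection of 0.1 mL 1% carrageenan in saline into the right hind paw. Paw volume measured by mercury displacement before dosing and 3 h after carrageenan; the difference is the edema volume. ANOVA with Dunnett's t test.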

| SMILES | inhibition in vivo at 50 mg/kg [1] [%] | inhibition in vivo at 50 mg/kg [2] [%] | Activity [3] [%] | Inhibition [4] [%] |
| --- | --- | --- | --- | --- |
| CC1CCCC1NCC(=O)Nc1nc2cc3nc(NC(=O)CNC4CCCC4C)sc3cc2s1 (stereo not drawn) | 0 | 0 | -22 | 36 |
| CCOC(=O)c1c2sc(N)nc2cc2nc(N)sc12 | 23 | 0 | -14 | 2 |
| CCOC(=O)c1c2sc(NC(=O)CN(CC)CC)nc2c(Cl)c2nc(NC(=O)CN(CC)CC)sc12 | 0 | 0 | -16 | 5 |
| O=C(CN1CCCCC1CCO)Nc1nc2cc3nc(NC(=O)CN4CCCCC4CCO)sc3cc2s1 (stereo not drawn) | 4 | 5 | -9 | 30 |
| CCN(CC)CC(=O)Nc1nc2cc3nc(NC(=O)CN(CC)CC)sc3c(Br)c2s1 | 80 | 100 | -45 | 0 |
| O=C(CNC1CC1)Nc1nc2cc3nc(NC(=O)CNC4CC4)sc3cc2s1 | 0 | 16 | 14 | 18 |
| O=C(CN1CCN(CCO)CC1)Nc1nc2cc3nc(NC(=O)CN4CCN(CCO)CC4)sc3cc2s1 | 16 | 72 | 0 | 24 |
| CC1CCN(CC(=O)Nc2nc3cc4nc(NC(=O)CN5CCC(C)CC5)sc4cc3s2)CC1 | 70 | 100 | -26 | 20 |
| O=C(CN1CCC(c2ccccc2)CC1)Nc1nc2cc3nc(NC(=O)CN4CCC(c5ccccc5)CC4)sc3cc2s1 | 40 | 12 | -12 | 1 |
| O=C(CNC1CCCCCC1)Nc1nc2cc3nc(NC(=O)CNC4CCCCCC4)sc3cc2s1 | 6 | 59 | 1 | 0 |
| O=C(CNc1ccccc1)Nc1nc2cc3nc(NC(=O)CNc4ccccc4)sc3cc2s1 | 0 | 0 | -11 | 0 |
| CCN(CC)CC(=O)Nc1nc2c(s1)c(OC)cc1nc(NC(=O)CN(CC)CC)sc12 | 47 | 51 | 7 | 32 |
| CC(C)NCC(=O)Nc1nc2cc3nc(NC(=O)CNC(C)C)sc3cc2s1 | 9 | 11 | 7 | 28 |
| O=C(CN1CCNCC1)Nc1nc2cc3nc(NC(=O)CN4CCNCC4)sc3cc2s1 | 31 | 27 | -9 | 19 |
| O=C(CN1CCC(Cc2ccccc2)CC1)Nc1nc2cc3nc(NC(=O)CN4CCC(Cc5ccccc5)CC4)sc3cc2s1 | 15 | 13 | -16 | 9 |
| CCN(CC)CCCC(C)Nc1nc2cc3nc(NC(C)CCCN(CC)CC)sc3cc2s1 (stereo not drawn) | 0 | 0 | -17 | 0 |
| O=C(CN1CCN(c2ccc(Cl)cc2)CC1)Nc1nc2cc3nc(NC(=O)CN4CCN(c5ccc(Cl)cc5)CC4)sc3cc2s1 | 21 | 41 |  | 12 |
| CCN(CC)CC(=O)Nc1nc2c(s1)c(OC)c(Cl)c1nc(NC(=O)CN(CC)CC)sc12 | 38 | 8 | -11 | 17 |
| CCN(CC)CC(=O)Nc1nc2cc3nc(NC(=O)CN(CC)CC)sc3c(Cl)c2s1 | 94 | 100 | -46 | 8 |
| O=C(CN1CCN(c2cccc(C(F)(F)F)c2)CC1)Nc1nc2cc3nc(NC(=O)CN4CCN(c5cccc(C(F)(F)F)c5)CC4)sc3cc2s1 | 39 | 73 | 4 | 0 |
| O=C(CN1CCN(c2ccccc2)CC1)Nc1nc2cc3nc(NC(=O)CN4CCN(c5ccccc5)CC4)sc3cc2s1 | 40 | 56 | 1 | 0 |
| COc1cc2nc(N)sc2c2nc(N)sc12 | 34 | 35 | -29 | 43 |
| CN(CC(=O)Nc1nc2cc3nc(NC(=O)CN(C)C4CCCCCCC4)sc3cc2s1)C1CCCCCCC1 | 22 | 29 | -3 | 0 |

| SMILES | inhibition in vivo at 50 mg/kg [1] [%] | inhibition in vivo at 50 mg/kg [2] [%] | Activity [3] [%] | Inhibition [4] [%] |
| --- | --- | --- | --- | --- |
| CN1CCN(CC(=O)Nc2nc3cc4nc(NC(=O)CN5CCN(C)CC5)sc4cc3s2)CC1 | 0 | 0 | -25 | 28 |
| CCN(CC)CC(=O)Nc1nc2cc3nc(NC(=O)CN4CCCCC4)sc3cc2s1 | 50 | 58 | -14 | 20 |
| CCN(CC)CC(=O)Nc1nc2cc3nc(NC(=O)CN(CC)CC)sc3c(N)c2s1 | 26 | 38 | -35 | 53 |
| CC1CCCCN1CC(=O)Nc1nc2cc3nc(NC(=O)CN4CCCCC4C)sc3cc2s1 (stereo not drawn) | 41 | 82 | 6 | 0 |
| O=C(CN1CCCC1)Nc1nc2cc3nc(NC(=O)CN4CCCC4)sc3cc2s1 | 18 | 21 | -21 | 17 |
| O=C(CNC1CCCC1)Nc1nc2cc3nc(NC(=O)CNC4CCCC4)sc3cc2s1 | 43 | 70 | 10 | 13 |
| O=C(CN1CCN(CC(F)(F)F)CC1)Nc1nc2cc3nc(NC(=O)CN4CCN(CC(F)(F)F)CC4)sc3cc2s1 | 0 | 10 | -13 | 25 |
| CCN(CC)CC(=O)N(C)c1nc2c(ccc3sc(N(C)C(=O)CN(CC)CC)nc32)s1 | 0 | 34 | 4 | 21 |
| CCOC(=O)C1CCCCN1CC(=O)Nc1nc2cc3nc(NC(=O)CN4CCCCC4C(=O)OCC)sc3cc2s1 (stereo not drawn) | 6 | 0 | -16 | 20 |
| CCN(CC)CC(=O)N(CC)c1nc2cc3nc(N(CC)C(=O)CN(CC)CC)sc3c(Br)c2s1 | 0 | 0 | -16 | 16 |
| O=C(CN1CCCCCC1)Nc1nc2cc3nc(NC(=O)CN4CCCCCC4)sc3cc2s1 | 26 | 27 |  | 0 |
| Cc1c2nc(N)sc2c(C(=O)[O-])c2sc(N)nc12.[Na+] | 7 | 0 | -15 | 22 |
| CC1CCC(NCC(=O)Nc2nc3cc4nc(NC(=O)CNC5CCC(C)C5)sc4cc3s2)C1 (stereo not drawn) | 11 | 30 | -7 | 11 |
| O=C(CN1CCC(N2CCCCC2)CC1)Nc1nc2cc3nc(NC(=O)CN4CCC(N5CCCCC5)CC4)sc3cc2s1 | 46 | 38 | -3 | 0 |
| CN(C)CC(=O)Nc1nc2cc3nc(NC(=O)CN(C)C)sc3cc2s1 | 1 | 81 | -37 | 8 |
| CN(CC(=O)Nc1nc2cc3nc(NC(=O)CN(C)C4CCCC4)sc3cc2s1)C1CCCC1 | 21 | 3 | -18 | 6 |
| Cl.Cl.O=C(CN1CCOCC1)Nc1nc2cc3nc(NC(=O)CN4CCOCC4)sc3cc2s1 | 18 | 21 | -21 | 17 |
| CCN(CC)CC(=O)Nc1nc2c(ccc3nc(NC(=O)CN(CC)CC)sc32)s1.Cl.Cl | 2 | 36 | -20 | 0 |
| CC1CN(CC(=O)Nc2nc3cc4nc(NC(=O)CN5CC(C)NCC5C)sc4cc3s2)C(C)CN1.Cl.Cl.Cl.Cl (stereo not drawn) | 0 | 0 | -6 | 0 |
| CCCN(CCC)CC(=O)Nc1nc2cc3nc(NC(=O)CN(CCC)CCC)sc3cc2s1.Cl.Cl | 29 | 47 | -11 | 46 |
| CCN(CC)CC(=O)Nc1nc2c(Cl)c3nc(NC(=O)CN(CC)CC)sc3c(C#N)c2s1.Cl.Cl | 80 | 100 | -35 | 19 |
| O=C(CN1CCN(Cc2ccccc2)CC1)Nc1nc2cc3nc(NC(=O)CN4CCN(Cc5ccccc5)CC4)sc3cc2s1 | 5 | 6 | -6 | 26 |
